Mot1-301 SUMO: yeast Mot1-301 growth rescue at high temperature, primary screen, SUMOylation pathway inhibitor project, S. cerevisiae, ATP luminescence, 38.5C; S. cerevisiae Mot1-301 growth rescue; percent above DMSO median, 100 means doubled; growth rescue, % at 18.8 µM; 320,000 compounds, 1% hits; AID 2716, 2010;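 active = every valid replicate shows activation above 250% relative to neutral control wells; inactive = the rest, any valid replicate at or below 250%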;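 note: OY570 slx delta 5 strain wells were the positive control but not used for scaling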
Statin myotox sup: suppressors of statin myotoxicity in C2C12 myotubes, primary screen, cell-based, single point, plate reader; C2C12 myotubes + simvastatin, ATP luminescence, 48 h; scaled: DMSO 0, geranylgeraniol control 100; rescue of ATP level, % at 7.49 µM; 330,000 compounds, 0.78% hits; AID 602340, 2012;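 active = mean ATP rescue above about 67%, or every replicate alone reaching that limit, limit read from the data, passing the limit was not always enough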;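 note: myotubes were challenged with 10 µM simvastatin during compound exposure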
Cneo AK release: Cryptococcus neoformans cell lysis inducers, primary screen, AK release luminescence, single concentration | C. neoformans lysis, adenylate kinase release luminescence, 4 h; normalised: neutral wells 0, clomiphene wells 100 | lysis activity, % at 15 µM | 360,000 compounds, 0.2% hits;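 active = mean lysis activity across replicates of at least 80%, whatever share of replicates individually reach that level; inactive = mean lysis activity below 80%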
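Material – Cryptococcus neoformans yeast cells · Quantity – 5 × 10^6 yeast cells/mL · Buffer or medium – YPD medium · Compound – single dose · Timing – 4 h static compound exposure, 37 °C, read 1 h post-reagent · Signal – adenylate kinase release luminescence · Read-out basis – lysis from increased AK signal · Benchmarks – Clomiphene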
* marks the source's active call; other numbers are inactive results; ? = inconclusive; · = not tested or not shown; ! = not active in a repeat. A selection: hits, their analogues and other compounds. The true share with any hit is near 1.5%.

SMILES | Mot1-301 SUMO | Statin myotox sup | Cneo AK release
S=C1N(c2ccccc2)C(c2ccccc2)N2CCCN12 (centres undefined) | · | 132* | -1
CC(C)c1ccc(OCCCCN2CCCCC2)cc1 | 352* | -11 | 1
O=[N+]([O-])c1ccc(Oc2ncccn2)cc1 | 137 | · | -1
CNC[C@H]1Oc2cc(Br)ccc2S(=O)(=O)N([C@H](C)CO)C[C@H]1C | · | 10 | 91*!
CCOC(=O)c1c(/N=C/C2C(=O)CC(C)(C)CC2=O)sc2c1CCCC2 | -8 | -13 | ·
O=C(COC(=O)c1ccccc1C(=O)c1ccc(Cl)cc1)NCc1ccccc1 | 1 | · | 0
Cc1noc(C)c1NC(=O)Nc1ccc2c(c1)C(=O)N([C@@H](C)CO)C[C@H](C)[C@@H](CN(C)S(=O)(=O)c1c(C)noc1C)OCCCC[C@@H](C)O2 | · | ? | -4
C[C@H](NC(=O)C[C@H]1C=C[C@H](NC(=O)Cc2ccccn2)[C@@H](CO)O1)c1ccccc1 | · | 0 | -2
COC(=O)c1ccc(NC(=S)NC(=O)C2CCC2)cc1 | -1 | · | 14
Cc1ccc(S(=O)(=O)Nc2ccc3c(c2)CC(=O)N([C@H](C)CO)C[C@@H](C)[C@@H](CN(C)S(=O)(=O)c2cn(C)cn2)O3)cc1 | · | -2 | 9
C[C@H](O)C#Cc1ccc2c(c1)O[C@H](CN(C)Cc1ccncc1)[C@H](C)CN([C@H](C)CO)S2(=O)=O | · | -3 | 95*
COc1ccc(C(=O)Nc2nc(C)cc(C)n2)cc1 | -8 | · | ·
O=C(Nc1ccc(F)cc1F)c1ccc(-n2cncn2)nc1 | -5 | 1 | -1
COc1cccc(-c2cnc3c(c2)C(=O)N([C@@H](C)CO)C[C@H](C)[C@H](CN(C)Cc2ccncc2)O3)c1 | · | -11 | 2
C=CCNC(=O)c1ccc(C2SCC(=O)N2Cc2ccccc2)cc1 (centres undefined) | -6 | -7 | 2
Cc1cccn2cc(CNc3ccccc3)nc12 | -2 | 109* | -1
COc1ccc(S(=O)(=O)N[C@H]2C=C[C@H](CC(=O)N3CCC(Cc4ccccc4)CC3)O[C@@H]2CO)cc1 | · | 15 | 89*
COc1ccccc1S(=O)(=O)N[C@H]1CC[C@@H](CC(=O)N2CCOCC2)O[C@H]1CO | · | 8 | -5
COc1ccc(C2NC(=O)CS2)cc1OC (centres undefined) | 158 | -1 | 0
COCCNC(=O)C[C@@H]1CC[C@H]2[C@@H](COC[C@@H](O)CN2Cc2cccc(-c3ccncc3)c2)O1 | · | -3 | 0
C/C=C/c1cnc2c(c1)C(=O)N([C@H](C)CO)C[C@H](C)[C@H](CN(C)C(=O)Nc1c(C)noc1C)O2 | · | 8 | 1
C#CCSc1nc(=O)c2cccnc2n1-c1ccc(C)cc1 | 4 | 132* | 0
C[C@@H]1CCCCO[C@H](CN(C)S(=O)(=O)c2ccc(Cl)cc2)[C@@H](C)CN([C@@H](C)CO)C(=O)c2cc(NC(=O)Nc3cccc4ccccc34)ccc2O1 | · | · | 60
O=C(C[C@@H]1C=C[C@@H](NS(=O)(=O)c2ccccc2)[C@H](CO)O1)NCc1ccccc1F | · | 2 | 2
C[C@@H]1CN([C@@H](C)CO)C(=O)c2cc(NC(=O)Nc3ccc(F)cc3)ccc2O[C@@H](C)CCCCO[C@H]1CN(C)Cc1ccncc1 | · | 107* | 0
SMILES | Mot1-301 SUMO | Statin myotox sup | Cneo AK release
c1ccc(CN2C3=NCCCN3c3ccccc32)cc1 | -6 | 79* | 0
Cc1oc(C(C)(C)C)cc1C(=O)Nc1ccc2c(c1)OCCO2 | 143 | 95* | -1
C[C@@H]1CN([C@@H](C)CO)C(=O)Cc2cc(NC(=O)Nc3ccc(C(F)(F)F)cc3)ccc2O[C@@H]1CN(C)C(=O)Nc1ccc2c(c1)OCO2 | · | -164 | 0
CC(C)NC(=O)N[C@H]1C=C[C@@H](CC(=O)NCCCN(C)C)O[C@H]1CO | · | -6 | -1
C[C@H]1CN([C@@H](C)CO)C(=O)c2cccc(NC(=O)C3CC3)c2O[C@H]1CN(C)C(=O)Nc1ccccc1 | · | -9 | -15
CNC(=O)C[C@H]1CC[C@H]2[C@@H](COc3ccc(NC(=O)Nc4ccccc4)cc3C(=O)N2C)O1 | · | 0 | 110*
COc1cc(NC(=O)Cc2cccc3ccccc23)c(C(=O)O)cc1OC | 18 | 83* | -1
CCOC(=O)C1(Cc2ccccc2C)CCCN(C(=O)CCn2nccc2C)C1 (centres undefined) | 242 | -2 | ·
O=C(NCc1ccco1)C1CC(=O)N(c2cccc(Cl)c2)C1 (centres undefined) | -17 | 8 | 0
Cn1c(-c2ccc(F)cc2)cnc1NCc1ccc(F)cc1 | 7 | 122* | 13
CO[C@H]1CN(C)C(=O)c2cc(NS(=O)(=O)c3ccc(C)cc3)ccc2OC[C@@H](C)N(C(=O)NC(C)C)C[C@@H]1C | · | 6 | 97*
O=S(=O)(c1ccc(F)cc1)N1CC[C@@H]2[C@H](CO)Nc3ccc(-c4ccc(F)cc4)cc3[C@@H]21 | · | 13 | 0
CCN(CC)CCCNc1nc(N)c([N+](=O)[O-])c(NCCO)n1 | -5 | · | 1
COc1ccccc1C1(CC(=O)N2CCOCC2)CCOC(C(C)C)C1 (centres undefined) | 570* | 0 | -4
COc1cccc(CCNC(=O)CC2C(=O)NCCN2Cc2ccc(Cl)c(F)c2)c1 (centres undefined) | -21 | 14 | 2
Cc1ccc(/C=C/C(=O)O)cc1S(=O)(=O)NCCCO | -8 | · | ·
CCC(=O)N(C)C[C@H]1Oc2ncc(-c3ccc(F)cc3)cc2C(=O)N([C@@H](C)CO)C[C@@H]1C | · | 11 | 0
O=C(C[C@@H]1CC[C@@H]2[C@H](COC[C@H](O)CN2Cc2ccccc2)O1)NCc1ccccc1Cl | · | 0 | -1
NNC(=O)c1ccc(Cn2cc(Cl)cn2)cc1 | 243 | -1 | 0
O=C(CN1CCOCC1)N[C@H]1CC[C@@H](CCNC(=O)C2CCCCC2)O[C@@H]1CO | · | -2 | -2
Cc1ccc(-c2nc3ccccc3[nH]2)cc1NC(=O)c1ccco1 | · | 116* | 3
O=C(COc1ccccc1O)NCCN1CCOCC1 | 455 | 5 | 7
COCc1nc2ccccc2n1Cc1ccc(Br)cc1 | -24 | 79* | 5
C[C@H](NC(=O)C[C@@H]1CC[C@H](NC(=O)C2CCOCC2)[C@@H](CO)O1)c1ccccc1 | · | 2 | 0

Screens as filed in PubChem.
